Experimental data published in ChEMBL document CHEMBL1134293, “Design of selective and soluble inhibitors of tumor necrosis factor-alpha converting enzyme (TACE)” (J Med Chem, 2001).
In brackets after ≈: the same amount, converted by molar mass.

Legend:
[1] = molecular target: Stromelysin-1 (Homo sapiens, UniProt P08254); experiment: Inhibition potency was determined by fluorescence-based peptide assay against matrix metalloprotease-3; design: species or system Escherichia coli
How it was run: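 Full-length active MMP-3 expressed in E. coli, refolded 1 h in 200 mM NaCl, 50 mM Tris, 5 mM CaCl2, 10 μM ZnSO4, 0.01% Brij 35, pH 7.6, used at 5 nM in the same buffer. Preincubated 20 min at room temperature with inhibitor across eleven 3-fold dilutions, then fluorogenic Dnp-Pro-Cha-Gly-Cys(Me)-His-Ala-Lys(Nma)-NH2 added; product read at ex 343/em 450 nm; IC50 (nM).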

[2] = molecular target: T1, Interstitial collagenase (Homo sapiens, UniProt P03956); experiment: Inhibition potency was determined by fluorescence-based peptide assay against matrix metalloprotease-1; design: species or system Escherichia coli
T1 sequence (P03956 whole entry): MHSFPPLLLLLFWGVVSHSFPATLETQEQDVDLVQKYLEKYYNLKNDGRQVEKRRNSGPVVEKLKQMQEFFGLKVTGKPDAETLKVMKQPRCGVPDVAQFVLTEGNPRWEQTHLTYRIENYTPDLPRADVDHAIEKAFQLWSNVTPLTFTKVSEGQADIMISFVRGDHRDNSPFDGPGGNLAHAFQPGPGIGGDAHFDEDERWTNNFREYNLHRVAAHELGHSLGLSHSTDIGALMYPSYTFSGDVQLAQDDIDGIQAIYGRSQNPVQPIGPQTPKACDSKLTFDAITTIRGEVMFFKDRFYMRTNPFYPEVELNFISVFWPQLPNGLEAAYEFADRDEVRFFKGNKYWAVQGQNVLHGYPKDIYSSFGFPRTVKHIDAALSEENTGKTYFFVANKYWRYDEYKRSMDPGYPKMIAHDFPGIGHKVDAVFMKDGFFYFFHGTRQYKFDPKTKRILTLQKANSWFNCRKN
How it was run: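 Recombinant MMP-1 catalytic domain expressed in E. coli, refolded 1 h in 200 mM NaCl, 50 mM Tris, 5 mM CaCl2, 10 μM ZnSO4, 0.01% Brij 35, pH 7.6, and assayed at 1.0 nM in the same buffer. Enzyme preincubated 20 min at room temperature with inhibitor (eleven-point 3-fold dilutions). Reaction started with fluorogenic Dnp-Pro-Cha-Gly-Cys(Me)-His-Ala-Lys(Nma)-NH2; ex 343/em 450 nm; IC50 (nM).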

[3] = molecular target: Matrix metalloproteinase-9 (Homo sapiens, UniProt P14780); experiment: Inhibition potency was determined by fluorescence-based peptide assay against matrix metalloprotease-9
Matrix metalloproteinase-9, sequence (P14780 whole entry, the tested form may be a part): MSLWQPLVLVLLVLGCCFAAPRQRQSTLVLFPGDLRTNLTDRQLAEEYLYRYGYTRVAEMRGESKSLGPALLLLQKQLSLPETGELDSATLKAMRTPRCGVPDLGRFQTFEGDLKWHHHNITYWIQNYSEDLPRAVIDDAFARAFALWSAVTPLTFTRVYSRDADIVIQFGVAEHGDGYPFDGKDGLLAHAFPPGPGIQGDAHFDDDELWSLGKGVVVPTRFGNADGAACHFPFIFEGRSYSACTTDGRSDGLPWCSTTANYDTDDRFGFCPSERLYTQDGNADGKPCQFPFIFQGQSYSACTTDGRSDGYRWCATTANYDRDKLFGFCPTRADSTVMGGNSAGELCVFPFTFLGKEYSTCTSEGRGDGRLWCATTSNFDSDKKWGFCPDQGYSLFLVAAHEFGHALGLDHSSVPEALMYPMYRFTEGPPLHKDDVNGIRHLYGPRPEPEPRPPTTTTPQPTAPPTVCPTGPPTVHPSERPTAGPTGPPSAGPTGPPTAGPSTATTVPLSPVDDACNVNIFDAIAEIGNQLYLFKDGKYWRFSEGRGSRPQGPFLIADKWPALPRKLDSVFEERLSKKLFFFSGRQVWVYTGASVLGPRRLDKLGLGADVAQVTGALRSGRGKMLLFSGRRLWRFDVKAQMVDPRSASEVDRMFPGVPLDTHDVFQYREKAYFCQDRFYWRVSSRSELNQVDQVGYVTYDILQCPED
How it was run: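 Catalytic domain of proMMP-9 purified from baculovirus-infected T. ni cell media, 0.1 nM in 200 mM NaCl, 50 mM Tris, 5 mM CaCl2, 10 μM ZnSO4, 0.01% Brij 35, pH 7.6. Preincubated with inhibitor 20 min at room temperature; fluorogenic Dnp-Pro-Cha-Gly-Cys(Me)-His-Ala-Lys(Nma)-NH2 added; fluorescence ex 343/em 450 nm; eleven-point 3-fold dilutions give IC50 (nM).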

[4] = molecular target: Disintegrin and metalloproteinase domain-containing protein 17 (Homo sapiens, UniProt P78536); experiment: Inhibition of TACE using scintillation proximity assay (SPA)
Disintegrin and metalloproteinase domain-containing protein 17, sequence (P78536 whole entry, the tested form may be a part): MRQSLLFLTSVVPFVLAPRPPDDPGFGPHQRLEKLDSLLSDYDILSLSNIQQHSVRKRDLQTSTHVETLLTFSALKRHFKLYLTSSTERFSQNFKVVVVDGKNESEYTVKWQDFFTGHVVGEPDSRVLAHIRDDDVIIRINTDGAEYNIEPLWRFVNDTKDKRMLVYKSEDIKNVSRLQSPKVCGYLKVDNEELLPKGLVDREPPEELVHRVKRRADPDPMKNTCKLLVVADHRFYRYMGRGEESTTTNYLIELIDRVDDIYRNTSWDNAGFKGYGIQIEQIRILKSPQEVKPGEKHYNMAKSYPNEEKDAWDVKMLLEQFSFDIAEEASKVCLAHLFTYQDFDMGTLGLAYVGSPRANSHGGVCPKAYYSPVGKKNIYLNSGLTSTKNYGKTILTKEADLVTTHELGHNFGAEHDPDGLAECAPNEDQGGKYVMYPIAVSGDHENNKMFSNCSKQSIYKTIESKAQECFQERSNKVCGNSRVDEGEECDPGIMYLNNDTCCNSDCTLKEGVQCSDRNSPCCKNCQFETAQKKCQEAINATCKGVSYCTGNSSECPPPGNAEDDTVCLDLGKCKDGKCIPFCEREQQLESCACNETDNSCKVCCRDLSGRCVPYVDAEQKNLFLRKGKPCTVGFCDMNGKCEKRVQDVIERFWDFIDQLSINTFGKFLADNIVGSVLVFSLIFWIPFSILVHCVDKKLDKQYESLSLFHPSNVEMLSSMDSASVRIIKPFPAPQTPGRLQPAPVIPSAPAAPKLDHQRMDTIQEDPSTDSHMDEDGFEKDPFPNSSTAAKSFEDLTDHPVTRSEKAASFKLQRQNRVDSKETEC

[5] = test system: Mus musculus; experiment: Inhibition of soluble TNF-alpha production in LPS-Stimulated mice by administration of 40 mg/kg compound per orally; assay type: functional; settings: route oral
How it was run: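 Female C3H/hen mice gavaged at 40 mg/kg (5 mL/kg, homogenized suspension in 0.5% HPMC/0.1% Tween 80) 10 min before ip LPS 0.2 mg/kg in PBS. Killed at 90 min; vena cava plasma TNF-α by ELISA. Percent inhibition vs vehicle group, n = 7 each, 2-sided t-test.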

[6] = Solubility in simulated gastric fluid; assay type: physicochemical; settings: read-out: S
[7] = test system: Mus musculus; experiment: Inhibition of soluble TNF-alpha production in LPS-Stimulated mice by administration of 40 mg/kg compound subcutaneously; assay type: functional; settings: sc, route subcutaneous
How it was run: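 Female C3H/hen mice given 40 mg/kg sc (0.2 mL; DMSO stock into 0.9% NaCl/30% Trappsol HPB-20, final 1% DMSO) 10 min before ip LPS 0.2 mg/kg in PBS. Plasma from vena cava at 90 min, TNF-α by ELISA; percent inhibition vs vehicle controls, n = 7 per group, 2-sided t-test.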

[8] = species on record: Rattus norvegicus; experiment: Inhibition of TNF alpha production in rat Zymosan inflammation model; assay type: functional
How it was run: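 Male Lewis rats given single sc dose (50 mg/kg) as aqueous suspension in 5% EtOH, 5% propylene glycol, 10% Cremephore, 10% Molecusol (5 mL/kg), 10 min before intrapleural zymosan (0.5 mg in 0.25 mL H2O).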

Stromelysin-1, sequence (P08254 whole entry): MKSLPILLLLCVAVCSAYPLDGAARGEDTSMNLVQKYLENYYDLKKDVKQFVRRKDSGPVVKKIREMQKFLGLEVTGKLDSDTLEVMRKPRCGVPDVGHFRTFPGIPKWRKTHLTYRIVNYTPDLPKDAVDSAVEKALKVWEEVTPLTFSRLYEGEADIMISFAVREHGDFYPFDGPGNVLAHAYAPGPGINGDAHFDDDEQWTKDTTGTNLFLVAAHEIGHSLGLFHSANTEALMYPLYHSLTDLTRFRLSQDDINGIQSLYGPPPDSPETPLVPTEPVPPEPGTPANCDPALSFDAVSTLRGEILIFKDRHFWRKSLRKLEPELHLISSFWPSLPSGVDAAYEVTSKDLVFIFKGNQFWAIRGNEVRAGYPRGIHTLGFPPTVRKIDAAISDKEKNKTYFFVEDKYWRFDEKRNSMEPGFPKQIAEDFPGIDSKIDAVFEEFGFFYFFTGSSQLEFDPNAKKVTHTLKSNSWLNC

Row | SMILES | IC50 [1] [nM] | IC50 [2] [nM] | IC50 [3] [nM] | IC50 [4] [nM] | inhibition in vivo at 40 mg/kg [5] [%] | solubility [6] [µg/mL] | inhibition in vivo at 40 mg/kg [7] [%] | Inhibition [8] [%]
1 | CCC[C@@H]([C@@H](Cc1ccc(C)s1)C(=O)N[C@@H](CCC/N=C(/N)NS(=O)(=O)c1ccccn1)C(=O)Nc1nccs1)N(O)C=O | 218 | > 2700 | 379 | 11 | – | – | – | –
2 | CCC[C@@H]([C@@H](CC(C)C)C(=O)N[C@@H](CCC/N=C(/N)NS(=O)(=O)c1ccccn1)C(=O)Nc1nccs1)N(O)C=O | 84 | 76 | 43 | 6 | -28 | – | – | –
3 | N/C(=N/CCC[C@H](NC(=O)[C@H](CC1CCCCC1)[C@H](CCC(F)(F)F)N(O)C=O)C(=O)Nc1nccs1)N[N+](=O)[O-] | 214 | 110 | 49 | 5 | -24 | 54 (≈ 88.7 µM) | 73 | –
4 | CC(C)C[C@@H](C(=O)N[C@H](C(=O)Nc1nccs1)[C@H](C)CC/N=C(/N)NS(C)(=O)=O)[C@H](C(C)C)N(O)C=O | 49 | 8.1 | 12 | 35 | 7 | – | – | –
5 | CCC[C@@H]([C@@H](Cc1ccc(C)s1)C(=O)N[C@@H](CCC/N=C(/N)N[N+](=O)[O-])C(=O)Nc1nccs1)N(O)C=O | 79 | > 2500 | 190 | – | – | – | – | –
6 | CC1CCC(C[C@@H](C(=O)N[C@@H](CCC/N=C(/N)N[N+](=O)[O-])C(=O)Nc2nccs2)[C@H](C(C)C)N(O)C=O)CC1 (stereo partly drawn) | 76 | 85 | 35 | – | -6 | 210 (≈ 369 µM) | 71 | –
7 | CC(C)C[C@@H](C(=O)N[C@H](C(=O)Nc1nccs1)[C@H](C)CC/N=C(/N)N[N+](=O)[O-])[C@H](C)N(O)C=O | 273 | 38 | 19 | 7 | -2 | > 850 | – | –
8 | CC(C)C[C@@H](C(=O)N[C@H](C(=O)Nc1nccs1)[C@H](C)CC/N=C(/N)NS(C)(=O)=O)[C@H](C)N(O)C=O | 169 | 18 | 8.5 | 12 | -3 | > 2130 | – | –
9 | CC(C)C[C@@H](C(=O)N[C@@H](CCC/N=C(/N)NS(C)(=O)=O)C(=O)Nc1nccs1)[C@H](C(C)C)N(O)C=O | 62 | 21 | 22 | 42 | – | – | – | –
10 | NC(=NCCC[C@H](NC(=O)[C@H](CC1CCCCC1)[C@H](C1CC1)N(O)C=O)C(=O)Nc1nccs1)N[N+](=O)[O-] | 1490 | 144 | 602 | 22 | -3 | 920 (≈ 1660 µM) | 56 | –
11 | CC1CCC(C[C@@H](C(=O)N[C@@H](CCCN=C(N)NS(=O)(=O)c2ccccn2)C(=O)Nc2nccs2)[C@H](C(C)C)N(O)C=O)CC1 (stereo partly drawn) | 115 | 96 | 71 | 16 | -9 | – | – | –
12 | CCC[C@@H]([C@@H](CC(C)C)C(=O)N[C@@H](CCCN=C(N)NS(C)(=O)=O)C(=O)Nc1nccs1)N(O)C=O | 122 | 100 | 51 | 7.9 | – | > 1130 | – | –
13 | CCC[C@@H]([C@@H](CC(C)C)C(=O)N[C@H](C(=O)Nc1nccs1)[C@H](C)CC/N=C(/N)N[N+](=O)[O-])N(O)C=O | 47 | 24 | 13 | 5 | -10 | – | – | –
14 | CC(C)C[C@@H](C(=O)N[C@H](C(=O)Nc1nccs1)[C@H](C)CC/N=C(/N)NS(C)(=O)=O)[C@H](CCC(F)(F)F)N(O)C=O | 17 | 52 | 22 | 8 | -5 | – | – | –
15 | CCC[C@@H]([C@@H](CC1CCC(C)CC1)C(=O)N[C@@H](CCC/N=C(/N)N[N+](=O)[O-])C(=O)Nc1nccs1)N(O)C=O (stereo partly drawn) | 200 | 188 | 115 | 9 | -19 | 160 (≈ 281 µM) | 64 | –
16 | CCC[C@@H]([C@@H](CC(C)C)C(=O)N[C@@H](CCC/N=C(/N)N[N+](=O)[O-])C(=O)Nc1nccs1)N(O)C=O | 31 | 34 | 13 | – | -29 | > 1600 | 96 | 30
17 | CCC[C@@H]([C@@H](CC1CCC(C)CC1)C(=O)N[C@@H](CCCN=C(N)NS(=O)(=O)c1ccccn1)C(=O)Nc1nccs1)N(O)C=O (stereo partly drawn) | 282 | 133 | 143 | 6 | – | 160 (≈ 241 µM) | – | –
18 | CCC[C@@H]([C@@H](CC1CCCCC1)C(=O)N[C@@H](CCC/N=C(/N)N[N+](=O)[O-])C(=O)Nc1nccs1)N(O)C=O | 203 | 108 | 55 | 8 | -27 | 330 (≈ 595 µM) | 72 | –
19 | CCC[C@@H]([C@@H](CC(C)C)C(=O)N[C@H](C(=O)Nc1nccs1)[C@H](C)CCN=C(N)NS(C)(=O)=O)N(O)C=O | 156 | 57 | 48 | 6 | 28 | – | – | –
20 | CC(C)C[C@@H](C(=O)N[C@@H](CCC/N=C(/N)N[N+](=O)[O-])C(=O)Nc1nccs1)[C@H](Cc1ccccc1)N(O)C=O | 31 | 26 | 11 | – | – | – | – | –
21 | CC1CCC(C[C@@H](C(=O)N[C@@H](CCCN=C(N)NS(C)(=O)=O)C(=O)Nc2nccs2)[C@H](C(C)C)N(O)C=O)CC1 (stereo partly drawn) | 155 | 122 | 89 | 14 | 32 | 1400 (≈ 2330 µM) | – | –
